Test results taken from PubChem BioAssay AID652250 (Vanderbilt Specialized Chemistry Center, 2013).
Activity calls are given as the source filed them.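 Rule for the calls: active = compounds leaving under half of the peptide-driven platelet calcium rise; inactive = the rest.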

Target: Proteinase-activated receptor 4 (Homo sapiens) (UniProt Q96RI0)
Test: inhibition of PAR4-AP calcium signal – cell-based, single concentration, washed platelets, Fluo4 calcium (AID 652250)
Settings: PAR4-AP calcium Fluo4 fluorescence; for % of max PAR4-AP calcium response: at 10 µM, hits give low values
Procedure, shortened: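 Test system: Fluo4-AM-loaded washed human platelets | Input: 10^8 platelets/mL | Signal: Fluorescence at 480/540 nm, 1 s intervals | Controls: PAR4-AP-stimulated DMSO control (100%) | Replication: Triplicate wells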

Sequence of Proteinase-activated receptor 4 (Homo sapiens) (Q96RI0 whole entry, looked up): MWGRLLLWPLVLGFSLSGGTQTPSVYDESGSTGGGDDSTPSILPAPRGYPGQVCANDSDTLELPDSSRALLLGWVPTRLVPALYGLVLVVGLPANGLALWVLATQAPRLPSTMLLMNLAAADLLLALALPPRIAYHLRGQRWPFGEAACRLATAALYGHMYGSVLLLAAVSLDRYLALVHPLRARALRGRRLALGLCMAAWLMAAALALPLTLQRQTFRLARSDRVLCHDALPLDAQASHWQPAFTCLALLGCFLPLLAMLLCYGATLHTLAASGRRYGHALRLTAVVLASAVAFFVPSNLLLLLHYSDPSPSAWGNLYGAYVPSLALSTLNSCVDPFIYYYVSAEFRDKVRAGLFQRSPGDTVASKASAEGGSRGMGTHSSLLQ

OC(CNCc1ccccc1)Cn1c2c(c3ccccc31)CCCC2 (stereo not given)
% of max PAR4-AP calcium response: inactive

OCCCNc1ncnc2c1c(-c1ccccc1)cn2-c1cccc(Cl)c1
% of max PAR4-AP calcium response: inactive

CCn1ccc(C(=O)Nc2sc(C(=O)OC)c(C)c2C(=O)OC)n1
% of max PAR4-AP calcium response: inactive

COc1ccc(OC)c(NC(=O)Cc2cn(C)c3ccccc23)c1
% of max PAR4-AP calcium response: inactive

CCN(CCCNC(=O)Cc1cn(C)c2ccccc12)c1ccccc1
% of max PAR4-AP calcium response: inactive

COc1ccccc1OCCCn1cc(C(=O)C(F)(F)F)c2ccccc21
% of max PAR4-AP calcium response: inactive

CN(C)CCNC(=O)Cc1cn(C)c2ccccc12
% of max PAR4-AP calcium response: inactive

Cc1ccc(-n2c(/C=C/c3cn(C)c4ccccc34)nc3ccccc3c2=O)cc1
% of max PAR4-AP calcium response: inactive

CC(=O)c1ccc(N2CCN(c3ncnc4c3c(-c3ccccc3)cn4-c3ccccc3)CC2)cc1
% of max PAR4-AP calcium response: inactive

Fc1ccc(CNc2ncnc3c2c(-c2ccccc2)cn3-c2ccc(Br)cc2)cc1
% of max PAR4-AP calcium response: inactive

COc1cc(NS(=O)(=O)c2ccc(NC(=O)c3ccc4c(c3)c(C)c(C)n4C)cc2)ncn1
% of max PAR4-AP calcium response: inactive

O=C(c1cn(CCOc2ccccc2Cl)c2ccccc12)C(F)(F)F
% of max PAR4-AP calcium response: inactive

Cc1ccc2c(c1)c(-c1ccccc1)c(-c1ccccc1)n2CC(O)CN1CCOCC1 (stereo not given)
% of max PAR4-AP calcium response: inactive

COc1ccc(C(C[N+](=O)[O-])c2c(-c3ccccc3)n(C)c3ccccc23)cc1 (stereo not given)
% of max PAR4-AP calcium response: inactive

O=C(Cn1cc(C(=O)C(F)(F)F)c2ccccc21)NC1CCCCCC1
% of max PAR4-AP calcium response: inactive

COc1ccc(N(C)C(=O)Cc2c(C(=O)O)n(C)c3ccccc23)cc1
% of max PAR4-AP calcium response: inactive

O=C(c1cn(Cc2ccccc2Cl)c2ccccc12)C(F)(F)F
% of max PAR4-AP calcium response: inactive

Cc1cc(C)nc(SCC(=O)n2c(C)c(C)c3ccccc32)n1
% of max PAR4-AP calcium response: inactive

CCOc1ncc(-c2cn(Cc3ccccc3)c3ccccc23)cn1
% of max PAR4-AP calcium response: inactive

O=C(N/N=C/c1cccc2cccnc12)c1ccn(Cc2ccc(Cl)cc2)n1
% of max PAR4-AP calcium response: inactive

O=C(Cn1cc(CO)c2ccccc21)Nc1ccc(Cl)cc1
% of max PAR4-AP calcium response: inactive

COc1ccc(OCCn2cc(C(=O)C(F)(F)F)c3ccccc32)cc1
% of max PAR4-AP calcium response: inactive

c1ccc(-c2cn(-c3ccccc3)c3ncnc(N4CCCC4)c23)cc1
% of max PAR4-AP calcium response: inactive

Clc1ccccc1CNc1ncnc2c1c(-c1ccccc1)cn2-c1ccccc1
% of max PAR4-AP calcium response: inactive

CCSc1ncnc2c1c(-c1ccccc1)cn2-c1ccc(F)cc1
% of max PAR4-AP calcium response: inactive

CCn1ccc(C(=O)Nc2ccc(Cl)cc2Cl)n1
% of max PAR4-AP calcium response: inactive

COc1ccc(-c2cn(Cc3ccccc3)c3ccccc23)cn1
IC50: 5.4 µM

Cc1ccc(-n2cc(-c3ccccc3)c3c(NC4CCCC4)ncnc32)cc1Cl
% of max PAR4-AP calcium response: inactive

Cc1cc(F)ncc1-c1cn(Cc2ccccc2)c2ccccc12
% of max PAR4-AP calcium response: inactive

Cc1ccc(-n2cc(-c3ccccc3)c3c(NCC4CCCO4)ncnc32)cc1Cl (stereo not given)
% of max PAR4-AP calcium response: inactive

CCCOc1ccc(-c2cn(Cc3ccccc3)c3ccccc23)cc1
% of max PAR4-AP calcium response: inactive

CC(C)Oc1ccc(-c2cn(Cc3ccccc3)c3ccccc23)cc1F
% of max PAR4-AP calcium response: inactive

OCCCc1cn(-c2ccccc2)c2ccccc12
% of max PAR4-AP calcium response: inactive

c1ccc(-c2ccn(-c3ccccc3)n2)cc1
% of max PAR4-AP calcium response: inactive

Fc1ccc(OCCn2cc(C(=S)N3CCOCC3)c3ccccc32)cc1
% of max PAR4-AP calcium response: 38%

FC(F)(F)c1cccc(-c2cn(Cc3ccccc3)c3ccccc23)c1
% of max PAR4-AP calcium response: inactive

O=C(CSc1ncnc2c1c(-c1ccccc1)cn2-c1ccc(F)cc1)c1ccccc1
% of max PAR4-AP calcium response: inactive

COc1ccc2c(c1)c(C(=O)CNc1nc(C)cs1)c(C)n2C
% of max PAR4-AP calcium response: inactive

CC(C)COc1ccc(-c2cn(Cc3ccccc3)c3ccccc23)cc1
% of max PAR4-AP calcium response: inactive

Cc1c(CCO)c2ccccc2n1-c1ccccc1
% of max PAR4-AP calcium response: inactive

CCn1ccc(C(=O)Nc2ccc(C(F)(F)F)cc2Cl)n1
% of max PAR4-AP calcium response: inactive

COc1ccc(-c2cn(Cc3cccc(Br)c3)c3ccccc23)cn1
IC50: 5.27 µM

OC(CN1CCCCC1)Cn1c2c(c3ccccc31)CCCC2 (stereo not given)
% of max PAR4-AP calcium response: inactive

FC(F)(F)Oc1ccc(-c2cn(Cc3ccccc3)c3ccccc23)cc1
% of max PAR4-AP calcium response: inactive

COc1ccc(Br)cc1CNC(=O)CCCc1cn(C)c2ccccc12
% of max PAR4-AP calcium response: inactive

COc1cc(OC)cc(-c2cn(Cc3ccccc3)c3ccccc23)c1
% of max PAR4-AP calcium response: inactive

CSc1ccc(-c2cn(Cc3ccccc3)c3ccccc23)cn1
% of max PAR4-AP calcium response: inactive

COc1ccc(-c2cn(Cc3cccc(S(C)(=O)=O)c3)c3ccccc23)cn1
IC50: 10 µM

Oc1ccccc1-c1nc2c3c(-c4ccccc4)c(-c4ccccc4)n(Cc4ccco4)c3ncn2n1
% of max PAR4-AP calcium response: inactive

Cc1ccc(-n2cc(-c3ccccc3)c3c(N4CCCC4)ncnc32)cc1
% of max PAR4-AP calcium response: inactive

COc1ccc(-n2cc(-c3ccccc3)c3c(=O)[nH]cnc32)cc1
% of max PAR4-AP calcium response: inactive

CC(C)NC(=O)CCc1cn(Cc2ccccc2)c2ccccc12
% of max PAR4-AP calcium response: inactive

CCc1cc(C(=O)Cc2cnn(-c3ccccc3)c2)c(O)cc1O
% of max PAR4-AP calcium response: inactive

S=C(c1cn(CCOc2ccccc2)c2ccccc12)N1CCCC1
% of max PAR4-AP calcium response: inactive

CCCCN(C)c1ncnc2c1c(-c1ccccc1)cn2-c1cccc(C)c1
% of max PAR4-AP calcium response: inactive

Cc1c(C)n(CC(O)CNCCO)c2ccccc12 (stereo not given)
% of max PAR4-AP calcium response: inactive

COc1ccc2c(c1)c(CC(=O)N1CCC(C(N)=O)CC1)c(C)n2C(=O)c1ccc(Cl)cc1
% of max PAR4-AP calcium response: inactive

CCCCNC(=O)n1ccc(C(=O)Nc2ccc(C)cc2C)n1
% of max PAR4-AP calcium response: inactive

S=C(c1cn(CCOc2ccccc2Cl)c2ccccc12)N1CCCCC1
% of max PAR4-AP calcium response: 39.9%

O=C(Nc1cccc(Br)c1)c1ccn(C(=O)c2ccc(Cl)cc2)n1
% of max PAR4-AP calcium response: inactive

OCCCNc1ncnc2c1c(-c1ccccc1)cn2-c1ccc(F)cc1
% of max PAR4-AP calcium response: inactive

O=C(Cn1cc(CO)c2ccccc21)Nc1ccccc1
% of max PAR4-AP calcium response: inactive

COc1ccc2c(c1)c(C(=O)OCCN(C)C)c(C)n2C
% of max PAR4-AP calcium response: 37.4%

Cc1ccc(C)c(NC(=O)Cn2cc(C(=O)C(F)(F)F)c3ccccc32)c1
% of max PAR4-AP calcium response: inactive

CSc1ncnc2c1c(-c1ccccc1)cn2-c1ccc(F)cc1
% of max PAR4-AP calcium response: inactive

COc1ccc2c(c1)c(C(=O)N1CCCC1)c(C)n2Cc1ccccc1
% of max PAR4-AP calcium response: inactive

Cn1cc(C(=O)Cc2ccccc2)c2ccccc21
% of max PAR4-AP calcium response: inactive

Cc1nn(-c2ccccc2)c2[nH]c(C(F)(F)F)cc(=O)c12
% of max PAR4-AP calcium response: inactive

CC(O)CNc1ncnc2c1c(-c1ccccc1)cn2-c1ccccc1 (stereo not given)
% of max PAR4-AP calcium response: inactive

c1ccc(Cn2cc(CN3CCN(c4ccccc4)CC3)c3ccccc32)cc1
% of max PAR4-AP calcium response: inactive

Cc1cc(O)cc(O)c1C(=O)Cc1cnn(-c2ccccc2)c1
% of max PAR4-AP calcium response: inactive

COc1ccc2c(c1)c(C(C)=O)c(C)n2-c1cccc(Br)c1
% of max PAR4-AP calcium response: inactive

CCOc1ccc(NCC(O)Cn2c(C)c(C)c3ccccc32)cc1 (stereo not given)
% of max PAR4-AP calcium response: inactive

Cc1cccc(NCC(O)Cn2c(C)c(C)c3ccccc32)c1C (stereo not given)
% of max PAR4-AP calcium response: inactive

O=C(c1cn(CCCOc2ccccc2)c2ccccc12)C(F)(F)F
% of max PAR4-AP calcium response: inactive

O=C(c1cn(CCOc2ccc(Cl)cc2)c2ccc(Br)cc12)C(F)(F)F
% of max PAR4-AP calcium response: inactive

Cc1ccc2c(c1)c1c3n2CCN(C(=O)CN2CCN(C(=O)c4ccco4)CC2)C3CCC1 (stereo not given)
% of max PAR4-AP calcium response: inactive

Cc1cc(-c2cn(Cc3ccccc3)c3ccccc23)cnc1F
% of max PAR4-AP calcium response: inactive

CCn1c(COC)c(-c2ccccc2)c2cc([N+](=O)[O-])ccc21
% of max PAR4-AP calcium response: inactive

COc1ccc2c(c1)c(CC(=O)Nc1ccc(Cl)cn1)c(C)n2C(=O)c1ccc(Cl)cc1
% of max PAR4-AP calcium response: inactive

OCCc1cn(-c2ccccc2)c2ccccc12
% of max PAR4-AP calcium response: inactive

Cc1ccc(-n2nc(C(=O)N3CCC(C#N)CC3)c3c4ccccc4n(C)c3c2=O)cc1
% of max PAR4-AP calcium response: inactive

CC(C)Nc1ncnc2c1c(-c1ccccc1)cn2-c1cccc(C(F)(F)F)c1
% of max PAR4-AP calcium response: inactive

COc1ccc2c(c1)c(C(=O)CNc1nc(C)c(C)s1)c(C)n2C
% of max PAR4-AP calcium response: inactive

CCn1ccc(C(=O)NC2CCCCC2)n1
% of max PAR4-AP calcium response: inactive

Cn1cc(CC(=O)NCCN2CCOCC2)c2ccccc21
% of max PAR4-AP calcium response: inactive

Cc1ccc(OCCCn2cc(C(=O)C(F)(F)F)c3ccccc32)cc1
% of max PAR4-AP calcium response: inactive

S=C(c1cn(CCCOc2ccccc2Cl)c2ccccc12)N1CCCC1
% of max PAR4-AP calcium response: inactive

Cc1cccc(NC(=O)Cn2cc(C(=O)C(F)(F)F)c3ccccc32)c1
% of max PAR4-AP calcium response: inactive

Cn1cc(CCCC(=O)NCc2cccs2)c2ccccc21
% of max PAR4-AP calcium response: inactive

COc1ccc2c(c1)c(C(=O)CNc1nccs1)c(C)n2C
% of max PAR4-AP calcium response: inactive

CN(C)c1ccc(/C=N/NC(=O)c2ccn(Cc3ccc(Cl)cc3)n2)cc1
% of max PAR4-AP calcium response: inactive

N#Cc1ccc(-c2cn(Cc3ccccc3)c3ccccc23)cc1
% of max PAR4-AP calcium response: inactive

Fc1ccc(Cn2cc(C(=S)N3CCOCC3)c3ccccc32)cc1
% of max PAR4-AP calcium response: inactive

O=C(Cn1cc(C(=S)N2CCOCC2)c2ccccc21)N1CCOCC1
% of max PAR4-AP calcium response: inactive
